Compound activity (PubChem)
A selection: hits, their analogues and other compounds. The true share with any hit is near 3.6%.
ATG4B inhibitor – ATG4B protease inhibitors, primary screen, biochemical, fluorescence, uHTS. Cysteine protease ATG4B (Homo sapiens), Q9Y4P1. ATG4B cleavage of LC3-PLA2, NBD-HPC fluorescence, 1 h. inhibition, % at 8.33 µM. 340,000 tested, 0.51% active; in the data active means inhibition above about 40%
SENP1 FRET inh – human SENP1 catalytic domain inhibitors, primary screen, biochemical, FRET, uHTS | recombinant SENP1 catalytic domain, CyPet-SUMO1-YPet FRET cleavage | inhibition, % at 10 µM | 360,000 tested, 0.21% active;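 active means inhibition at least 30% at 10 µM, raw YFP signal under a set limit, fluorescence ratio 0.5 to 1.5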
Target sequence (Q9P0U3 419-644 limits assumed): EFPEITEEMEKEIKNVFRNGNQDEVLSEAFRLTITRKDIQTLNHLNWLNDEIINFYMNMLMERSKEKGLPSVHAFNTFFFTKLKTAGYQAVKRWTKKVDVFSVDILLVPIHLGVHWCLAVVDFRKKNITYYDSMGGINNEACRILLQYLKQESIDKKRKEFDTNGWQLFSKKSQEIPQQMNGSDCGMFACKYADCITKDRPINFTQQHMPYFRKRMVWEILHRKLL
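Material: hSENP1 catalytic domain, recombinant; medium: Tris pH 8 with BME, BSA, NP40 and catalase; compound: single concentration of 10 µM compound, 0.5% DMSO final; technique: FRET read of cyan and yellow fluorescence; timing: 50 min enzyme reaction, room temperature, light-protected; reagent: SFCypet-SUMO1-SFYpet substrate at 25 nM; control set: no-enzyme low, enzyme-DMSO high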
NadD inh – inhibitors of S. aureus NadD, primary screen, biochemical, colorimetric, uHTS. AID 602399, 2012. Nicotinate-nucleotide adenylyltransferase NadD (Staphylococcus aureus N315). 360,000 tested, 0.78% active. inhibition, % at 20 µM. purified NadD enzyme, colorimetric absorbance read-out; in the data active means inhibition above about 26%
UCH37 DUB inh – inhibitors of human UCH37 deubiquitinase, primary screen, biochemical, Ub-AMC cleavage, fluorescence. inhibition, % (test concentration not listed). 330,000 tested, 0.33% active. purified proteasome/UCH37. Ubiquitin carboxyl-terminal hydrolase isozyme L5 (Homo sapiens), Q9Y5K5;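 active means mean inhibition over replicate wells above about 20%, limit read from the data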
Target sequence (Q9Y5K5 whole entry, looked up): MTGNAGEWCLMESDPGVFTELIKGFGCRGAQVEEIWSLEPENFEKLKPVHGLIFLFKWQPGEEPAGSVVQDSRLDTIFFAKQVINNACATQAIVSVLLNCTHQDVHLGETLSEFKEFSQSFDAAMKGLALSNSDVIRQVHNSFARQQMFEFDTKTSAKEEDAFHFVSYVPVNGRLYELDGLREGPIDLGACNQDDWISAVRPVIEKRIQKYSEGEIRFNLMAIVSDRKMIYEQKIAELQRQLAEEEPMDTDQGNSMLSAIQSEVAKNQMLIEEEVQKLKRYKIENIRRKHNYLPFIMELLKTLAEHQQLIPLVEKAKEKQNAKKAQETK
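Material: human UCH37 enzyme supplied as purified proteasome complex / Amount: 0.15 nM proteasome as dispensed / Buffer or medium: pH 7.4 Tris-HCl (50 mM) with ovalbumin, ATP-MgCl2, DTT / Times: preincubation 30 min, reaction 25 min, room temperature / Technique: AMC fluorescence from Ub-AMC cleavage, excitation 355 nm, emission 460 nm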
GRIN3A LBD mod – binders of NR3A ligand-binding domain, primary screen, biophysical, differential scanning fluorimetry, uHTS; NR3A LBD differential scanning fluorimetry, Tm shift; 0% = protein alone, 100% = glycine-bound protein; Tm shift relative to glycine control, % at 25 µM; 340,000 tested, 2.5% active; AID 1259313, 2017;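 active means melting temperature shift of at least 10% of the positive control shift, at one fixed dose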
NadD inh conf – inhibitors of S. aureus NadD, confirmation, biochemical, colorimetric, single concentration | shares compounds with NadD inh | purified S. aureus NadD, colorimetric enzyme assay | inhibition, % at 20 µM | 2,000 tested, 13% active; in the data active means inhibition mostly above about 42%, no sharp cut-off; inactive means mostly below about 42%
Hits are given with their value; 0 = inactive; - = not tested or not shown.

SMILES	ATG4B inhibitor	SENP1 FRET inh	NadD inh	UCH37 DUB inh	GRIN3A LBD mod	NadD inh conf
Cc1cc(C)c(OCC(=O)NN=Cc2ccc3c(c2)OCO3)c(C)c1	-	-	-	0	-	-
CCC(C)n1c(NC(=O)c2ccccc2)c(C#N)c2nc3ccccc3nc21 (configuration not stated)	0	0	41	0	0	0
O=C(CNC(=O)c1cccs1)NN=Cc1ccco1	-	-	-	0	-	-
O=C(NN=Cc1ccsc1)c1cc(-c2ccncc2)nc2ccccc12	-	-	-	0	-	-
Cc1cc(C)c(S(=O)(=O)Nc2ccc3c4c(cccc24)CC3)c(C)c1	0	0	0	0	0	-
COc1ccccc1/C=C/C=Nn1c(-c2ccco2)n[nH]c1=S	-	-	-	0	-	-
Cc1ccc(C(=O)Nc2ccc(N3CCCC3)cc2)c(C)c1	0	0	32	0	0	0
COC(=O)C1=C(O)/C(=C\c2ccc(CNC(=O)C(=O)Nc3ccc(C)c(C)c3)o2)N=C1C	0	0	34	0	0	0
Cc1cc(C)n2c(NC3CCCCC3)c(-c3ccc(F)cc3)nc2n1	-	0	0	-	-	-
O=C(CSc1nc2cc(Cl)ccc2s1)c1ccco1	0	0	0	0	0	-
CC(C)c1cccc(-c2ccc3c(c2)S(=O)(=O)c2cccc(C(=O)NCc4ccco4)c2C3=O)c1	0	0	34	0	0	0
Oc1[nH]c2ccccc2c1C=NN1CCCCC1	-	-	-	0	-	-
Cc1nc2ccccc2cc1C(=O)NN=Cc1cccs1	-	-	-	0	-	-
NC(=O)c1ncn([C@@H]2O[C@H](CNCc3cccc4c3sc3ccccc34)[C@@H](O)[C@H]2O)n1	0	0	0	-	0	-
COc1cc2oc(=O)cc(CN3CCN(c4ccc(Cl)c(Cl)c4)CC3)c2cc1Cl	-	0	39	-	-	0
O=C(NN=Cc1ccc(-c2cccc(Cl)c2)o1)C(=O)NC1CCCC1	-	-	-	0	-	-
O=C1CCCC2=C1C1(CCCC1)N=C(Nc1nc3cc(-c4ccccc4)ccc3o1)N2	-	0	40	-	-	0
CCOC(=O)C1=C(N)n2c(s/c(=C\c3ccco3)c2=O)=C(C(=O)OC(C)C)C1c1ccco1 (configuration not stated)	0	0	32	-	0	0
NC(=NO)c1ccc(NC(=O)c2ccc(Br)o2)cc1	-	-	-	0	-	-
Cc1ccc(Cn2c(=N)c(C(=O)NCc3ccco3)cc3c(=O)n4ccccc4nc32)cc1	0	0	43	0	0	0
COc1ccccc1/C=C/C=c1\sc2nc(=O)c(Cc3ccccc3)nn2c1=O	0	0	37	-	0	0
Nc1c(C(=O)NCc2ccco2)c2nc3ccccc3nc2n1CCc1ccc(F)cc1	0	0	38	0	0	0
CCN(CC)S(=O)(=O)c1cccc(NC(=O)C2SC(=Nc3ccc(C)cc3C)C(C(=O)NCC3CCCO3)=C2N)c1 (configuration not stated)	0	0	37	0	0	0
CN(C)c1ccc(C(=O)NN=Cc2cc(Br)cc(Br)c2O)cc1	-	-	-	0	-	-
CCOC(=O)C1CCN(C(=O)COC(=O)/C=C/c2ccccc2)CC1	0	0	0	0	0	-
SMILES	ATG4B inhibitor	SENP1 FRET inh	NadD inh	UCH37 DUB inh	GRIN3A LBD mod	NadD inh conf
N#C/C(=C\Nc1ccc2cn[nH]c2c1)c1nc(-c2ccc(Cl)cc2)cs1	0	0	40	-	0	0
Cc1nn(-c2ccccc2)c(C)c1/C=N/NC(=O)CSc1nc2ccccc2c(=O)n1-c1ccc(Br)cc1	0	0	30	-	0	0
Cc1cc(N=C/C=C2\N(C)c3ccccc3C2(C)C)n(CCC#N)n1	-	-	-	0	-	-
Fc1cc(NC(=S)NCc2ccc(CNC(=S)Nc3ccc(Cl)c(F)c3)cc2)ccc1Cl	0	0	36	0	94	0
Nc1c(C(=O)Nc2ccccc2)sc2nc(-c3ccco3)ccc12	0	0	35	0	0	0
O=C(Nc1cccc2nsnc12)c1ccc(-c2cccc(Cl)c2)o1	0	0	45	0	0	0
CSc1nc(SCCO)c2sc3nc(-c4ccco4)c4c(c3c2n1)CC(C)(C)OC4	0	0	60	0	0	0
O=C(NC1CCCCC1)C(=NO)c1ccccn1	-	-	-	0	-	-
CCN(CC)C(=S)Sc1c(-c2ccccc2)c2cc(Cl)ccc2[nH]c1=O	0	0	39	0	0	0
COc1ccc2sc(NC(C)=O)nc2c1	0	0	0	0	0	-
COc1cc(C=NNC(=O)c2cccnc2)cc(Br)c1O	-	-	-	0	-	-
O=c1oc2ccc3ccccc3c2cc1-c1nnc(-c2cccs2)o1	0	0	50	-	0	0
O=C(Nc1ccc(S(=O)(=O)N2CCCC2)cc1)c1ccc(Br)o1	0	0	0	0	0	-
CC1=CN2C(=N)/C(=C/c3ccc(Sc4ccc(Cl)cc4)o3)C(=O)N=C2S1	0	0	0	0	0	-
CC(NC(=O)c1c(N)[nH]c(C(=O)c2ccccc2)c1-c1ccccc1Br)c1cccc2ccccc12 (configuration not stated)	-	0	35	-	-	0
COc1ccc(/C=C/C(=O)NC(=S)Nc2cc3oc4ccccc4c3cc2OC)cc1	0	0	0	-	0	-
Cc1cc(NN=Cc2ccccc2O)c2ccccc2n1	-	-	-	0	-	-
O=C(NC(=S)Nc1nc(-c2cccc([N+](=O)[O-])c2)cs1)c1cc(Cl)ccc1Cl	0	0	30	0	11	0
